The source made the active and inactive calls. No cut-off for these calls is given here.
How the values were obtained:
[1] = molecular target: T1, 5-hydroxytryptamine receptor 2C (Homo sapiens, UniProt P28335); assay: Agonist activity at human 5-HT2C receptor expressed in HEK293 cells assessed as calcium flux by FLIPR assay; type: functional, cell-based
T1 sequence (P28335 whole entry): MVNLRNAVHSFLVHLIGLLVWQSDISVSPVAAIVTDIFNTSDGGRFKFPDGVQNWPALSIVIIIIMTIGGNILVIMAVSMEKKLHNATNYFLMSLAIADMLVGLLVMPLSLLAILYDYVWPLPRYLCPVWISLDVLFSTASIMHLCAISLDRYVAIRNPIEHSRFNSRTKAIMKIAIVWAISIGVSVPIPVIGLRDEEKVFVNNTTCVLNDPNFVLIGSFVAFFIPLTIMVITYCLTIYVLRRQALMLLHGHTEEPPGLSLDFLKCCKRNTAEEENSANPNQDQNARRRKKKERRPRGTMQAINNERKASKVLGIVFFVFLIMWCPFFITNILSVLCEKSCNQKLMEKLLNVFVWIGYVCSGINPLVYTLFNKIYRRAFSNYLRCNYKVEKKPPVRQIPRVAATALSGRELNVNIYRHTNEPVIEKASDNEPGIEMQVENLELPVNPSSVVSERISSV

[2] = molecular target: T2, 5-hydroxytryptamine receptor 2C (Homo sapiens) (UniProt P28335); assay: Agonist activity at human 5-HT2C receptor expressed in HEK293 cells assessed as calcium flux by FLIPR assay relative to 5-HT; type: functional, cell-based
T2 sequence (whole entry): T1 sequence (P28335 whole entry)
Summary of the method: (§1)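 Flp-In-293 cells stably expressing human 5-HT2A, 5-HT2B or 5-HT2C-INI; grown 24–48 h in DMEM/10% dialyzed FBS, plated on poly-L-Lys at 12000 cells/well in 1% dialyzed FBS for 24 h. Loaded 1 h at 37 °C with calcium dye in HBSS, 20 mM Hepes pH 7.40, 2.5 mM probenecid.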

[3] = molecular target: T3, 5-hydroxytryptamine receptor 2B (Homo sapiens, UniProt P41595); assay: Agonist activity at human 5-HT2B receptor expressed in HEK293 cells assessed as calcium flux by FLIPR assay; type: functional, cell-based
T3 sequence (P41595 whole entry): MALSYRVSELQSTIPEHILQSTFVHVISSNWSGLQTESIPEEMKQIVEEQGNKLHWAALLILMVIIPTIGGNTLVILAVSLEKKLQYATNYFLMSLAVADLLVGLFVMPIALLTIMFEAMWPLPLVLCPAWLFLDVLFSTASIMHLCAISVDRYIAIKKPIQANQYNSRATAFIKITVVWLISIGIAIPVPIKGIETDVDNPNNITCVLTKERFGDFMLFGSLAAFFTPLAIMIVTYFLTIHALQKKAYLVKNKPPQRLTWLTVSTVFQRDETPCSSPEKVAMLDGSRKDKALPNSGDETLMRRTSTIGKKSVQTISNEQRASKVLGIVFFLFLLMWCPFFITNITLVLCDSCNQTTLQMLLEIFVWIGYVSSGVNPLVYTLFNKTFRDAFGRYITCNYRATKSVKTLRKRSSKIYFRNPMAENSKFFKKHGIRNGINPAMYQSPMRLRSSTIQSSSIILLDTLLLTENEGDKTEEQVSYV

[4] = molecular target: T3, 5-hydroxytryptamine receptor 2B; assay: Agonist activity at human 5-HT2B receptor expressed in HEK293 cells assessed as calcium flux by FLIPR assay relative to 5-HT; type: functional, cell-based; summary of the method: as §1
[5] = molecular target: T4, 5-hydroxytryptamine receptor 2A (Homo sapiens, UniProt P28223); assay: Agonist activity at human 5-HT2A receptor expressed in HEK293 cells assessed as calcium flux at 10 uM by FLIPR assay; type: functional, cell-based
T4 sequence (P28223 whole entry): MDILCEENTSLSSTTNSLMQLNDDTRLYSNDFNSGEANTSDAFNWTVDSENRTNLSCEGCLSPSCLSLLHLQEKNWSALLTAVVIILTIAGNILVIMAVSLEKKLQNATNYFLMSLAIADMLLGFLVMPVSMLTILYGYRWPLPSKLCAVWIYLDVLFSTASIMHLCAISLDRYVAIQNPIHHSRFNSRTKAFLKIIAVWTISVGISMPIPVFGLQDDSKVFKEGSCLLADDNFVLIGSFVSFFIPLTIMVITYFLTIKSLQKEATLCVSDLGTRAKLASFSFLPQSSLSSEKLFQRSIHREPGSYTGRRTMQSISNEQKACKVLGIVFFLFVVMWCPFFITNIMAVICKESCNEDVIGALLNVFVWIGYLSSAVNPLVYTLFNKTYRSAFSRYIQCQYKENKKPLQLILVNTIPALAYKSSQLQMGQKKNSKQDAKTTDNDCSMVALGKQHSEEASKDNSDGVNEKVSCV
Summary of the method: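 Flp-In-293 cells stably expressing human 5-HT2A, 5-HT2B or 5-HT2C-INI, grown in DMEM with 10% dialyzed FBS, then plated for 24 h in 1% dialyzed FBS. Cells were loaded 1 h at 37 °C with calcium dye in Hepes-buffered HBSS, pH 7.40, containing 2.5 mM probenecid. FLIPR read 10 s baseline, then 120 s after drug addition.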

[6] = Permeability from apical to basolateral side in human Caco2 cells at pH 7.4; type: ADME, cell-based; conditions: caco-2, pH 7.4
Summary of the method: (§2)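 Caco-2 monolayer permeability measured A–B and B–A in pH 7.4 buffer, reported as ×10−6 cm/s; A–B/B–A ratio derived from these.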

[7] = Permeability from basolateral to apical side in human Caco2 cells at pH 7.4; type: ADME, cell-based; conditions: caco-2, pH 7.4; summary of the method: as §2
[8] = Efflux ratio of permeability from apical to basolateral side over basolateral to apical side in human Caco2 cells at pH 7.4; type: ADME, cell-based; conditions: caco-2, pH 7.4
Liver microsome = assay: Metabolic stability in human liver microsomes; type: ADME
Summary of the method: (§3)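 Incubation with human or CD-1 mouse liver microsomes for 1 h; stability expressed as % parent compound remaining.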

Liver = assay: Metabolic stability in mouse liver microsomes; type: ADME; summary of the method: as §3
CYP3A = CYP3A (Homo sapiens, UniProt P08684+P20815+P24462+Q9HB55); assay: Inhibition of human CYP3A using midazolam as substrate at 10 uM; type: ADME; conditions: probe midazolam
Summary of the method: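 Human liver microsomes, test compound at 10 µM, midazolam as CYP3A substrate; percent inhibition reported; run by a contract lab.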

CYP2D6 = CYP2D6 (Homo sapiens, UniProt P10635); assay: Inhibition of human CYP2D6 using dextromethorphan as substrate at 10 uM; type: ADME; conditions: probe dextromethorphan
CYP2D6, sequence (P10635 whole entry): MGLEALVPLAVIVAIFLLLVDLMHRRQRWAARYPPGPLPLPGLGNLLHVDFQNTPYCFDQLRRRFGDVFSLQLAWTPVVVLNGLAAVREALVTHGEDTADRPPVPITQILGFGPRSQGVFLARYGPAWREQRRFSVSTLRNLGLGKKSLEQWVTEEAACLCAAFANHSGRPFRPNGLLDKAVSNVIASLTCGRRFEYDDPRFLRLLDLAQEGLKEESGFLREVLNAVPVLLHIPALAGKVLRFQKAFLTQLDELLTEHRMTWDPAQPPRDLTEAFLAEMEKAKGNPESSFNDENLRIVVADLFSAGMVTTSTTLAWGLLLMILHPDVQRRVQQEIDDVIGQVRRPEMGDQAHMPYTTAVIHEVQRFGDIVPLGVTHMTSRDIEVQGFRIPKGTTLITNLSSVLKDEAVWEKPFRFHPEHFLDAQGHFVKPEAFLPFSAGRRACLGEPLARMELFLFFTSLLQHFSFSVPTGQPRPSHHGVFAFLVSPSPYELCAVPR

CYP2C9 = CYP2C9 (Homo sapiens, UniProt P11712); assay: Inhibition of human CYP2C9 using diclofenac as substrate at 10 uM; type: ADME; conditions: probe diclofenac
CYP2C9, sequence (P11712 whole entry): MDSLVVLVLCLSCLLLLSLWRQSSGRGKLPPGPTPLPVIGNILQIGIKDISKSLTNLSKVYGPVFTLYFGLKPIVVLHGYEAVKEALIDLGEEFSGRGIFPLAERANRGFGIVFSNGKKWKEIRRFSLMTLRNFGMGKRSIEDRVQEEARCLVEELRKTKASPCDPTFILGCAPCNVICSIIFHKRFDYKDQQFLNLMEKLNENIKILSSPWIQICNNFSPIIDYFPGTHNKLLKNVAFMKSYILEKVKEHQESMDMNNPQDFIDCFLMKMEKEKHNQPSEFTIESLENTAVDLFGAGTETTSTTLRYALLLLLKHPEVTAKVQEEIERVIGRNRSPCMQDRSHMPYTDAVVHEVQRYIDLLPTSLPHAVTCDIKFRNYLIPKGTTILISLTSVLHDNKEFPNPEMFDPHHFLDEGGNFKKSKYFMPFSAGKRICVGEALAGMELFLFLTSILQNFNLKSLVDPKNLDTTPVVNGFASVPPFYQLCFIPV

CYP2C19 = CYP2C19 (Homo sapiens, UniProt P33261); assay: Inhibition of human CYP2C19 using omeprazole as substrate at 10 uM; type: ADME; conditions: probe omeprazole
CYP2C19, sequence (P33261 whole entry): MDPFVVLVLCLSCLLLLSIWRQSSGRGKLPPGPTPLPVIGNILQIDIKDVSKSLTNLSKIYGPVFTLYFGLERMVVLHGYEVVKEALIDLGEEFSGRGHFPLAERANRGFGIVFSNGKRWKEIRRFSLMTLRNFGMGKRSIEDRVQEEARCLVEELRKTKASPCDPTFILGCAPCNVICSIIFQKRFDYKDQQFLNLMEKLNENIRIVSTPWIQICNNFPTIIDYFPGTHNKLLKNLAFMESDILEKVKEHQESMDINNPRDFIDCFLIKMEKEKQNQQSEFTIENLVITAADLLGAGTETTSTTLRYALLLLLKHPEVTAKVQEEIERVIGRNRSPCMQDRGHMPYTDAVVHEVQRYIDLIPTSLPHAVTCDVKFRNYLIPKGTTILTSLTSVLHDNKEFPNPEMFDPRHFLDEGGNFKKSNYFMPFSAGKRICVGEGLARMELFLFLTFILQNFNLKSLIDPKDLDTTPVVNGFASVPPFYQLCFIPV

CYP2B6 = molecular target: T5, CYP2B6 (Homo sapiens, UniProt P20813); assay: Inhibition of human CYP2B6 using bupropion as substrate at 10 uM; type: ADME; conditions: probe bupropion
T5 sequence (P20813 whole entry): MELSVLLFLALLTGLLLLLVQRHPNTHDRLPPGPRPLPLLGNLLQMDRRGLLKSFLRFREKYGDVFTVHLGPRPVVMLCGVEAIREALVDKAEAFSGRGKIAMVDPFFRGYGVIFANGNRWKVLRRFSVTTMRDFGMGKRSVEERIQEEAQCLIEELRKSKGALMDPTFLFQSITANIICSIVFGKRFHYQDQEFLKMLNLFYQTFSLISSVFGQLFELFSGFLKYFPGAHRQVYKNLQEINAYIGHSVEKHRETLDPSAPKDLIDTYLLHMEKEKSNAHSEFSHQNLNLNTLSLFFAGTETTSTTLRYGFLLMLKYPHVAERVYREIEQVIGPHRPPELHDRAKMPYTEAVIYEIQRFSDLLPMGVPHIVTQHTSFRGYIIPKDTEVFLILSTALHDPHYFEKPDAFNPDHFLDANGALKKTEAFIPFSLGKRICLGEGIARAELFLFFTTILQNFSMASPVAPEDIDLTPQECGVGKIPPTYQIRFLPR

[9] = molecular target: Voltage-gated inwardly rectifying potassium channel KCNH2 (Homo sapiens, UniProt Q12809); assay: Inhibition of human ERG channel expressed in CHO cells by patch clamp method; type: cell-based
Voltage-gated inwardly rectifying potassium channel KCNH2, sequence (Q12809 whole entry): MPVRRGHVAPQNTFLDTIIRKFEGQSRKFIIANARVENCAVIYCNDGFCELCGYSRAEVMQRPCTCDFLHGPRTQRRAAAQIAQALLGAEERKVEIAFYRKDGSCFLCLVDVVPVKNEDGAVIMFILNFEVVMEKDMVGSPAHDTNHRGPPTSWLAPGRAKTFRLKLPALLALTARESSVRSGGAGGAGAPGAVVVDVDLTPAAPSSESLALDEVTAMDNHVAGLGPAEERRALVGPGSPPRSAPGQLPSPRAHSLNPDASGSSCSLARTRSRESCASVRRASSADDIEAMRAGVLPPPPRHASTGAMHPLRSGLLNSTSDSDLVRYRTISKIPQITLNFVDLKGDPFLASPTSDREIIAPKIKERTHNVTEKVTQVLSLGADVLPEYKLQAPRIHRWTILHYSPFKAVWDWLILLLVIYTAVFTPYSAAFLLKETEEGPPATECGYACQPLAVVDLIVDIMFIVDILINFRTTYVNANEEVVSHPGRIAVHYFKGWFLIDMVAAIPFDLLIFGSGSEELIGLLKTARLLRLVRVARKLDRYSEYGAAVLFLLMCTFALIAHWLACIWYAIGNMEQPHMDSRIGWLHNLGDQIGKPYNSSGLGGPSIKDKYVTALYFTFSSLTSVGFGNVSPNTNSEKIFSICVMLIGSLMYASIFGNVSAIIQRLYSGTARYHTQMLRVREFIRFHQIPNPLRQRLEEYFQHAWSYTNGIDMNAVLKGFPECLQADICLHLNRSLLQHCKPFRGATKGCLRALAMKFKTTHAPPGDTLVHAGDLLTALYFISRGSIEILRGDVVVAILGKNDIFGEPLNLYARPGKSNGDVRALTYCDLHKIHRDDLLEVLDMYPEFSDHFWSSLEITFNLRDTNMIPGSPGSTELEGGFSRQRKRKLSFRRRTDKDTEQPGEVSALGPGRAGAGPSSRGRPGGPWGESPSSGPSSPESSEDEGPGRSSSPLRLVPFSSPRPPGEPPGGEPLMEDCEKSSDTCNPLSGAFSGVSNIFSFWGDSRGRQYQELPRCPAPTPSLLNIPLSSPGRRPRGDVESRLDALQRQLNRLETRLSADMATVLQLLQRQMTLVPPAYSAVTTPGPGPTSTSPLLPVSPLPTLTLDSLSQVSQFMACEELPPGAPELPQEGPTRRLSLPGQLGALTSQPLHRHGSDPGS

Salmonella typhimurium [10] = assay: Mutagenic activity in Salmonella typhimurium TA98 at 10 to 100 uM by ames test; type: toxicity, organism-based; conditions: salmonella enterica subsp. enterica serovar typhimurium
Summary of the method: (§4)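 Ames fluctuation test in Salmonella strains TA98, TA100, TA1535 and TA1537, with and without S9, at 10, 50 and 100 µM; scored negative or positive.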

Salmonella typhimurium [11] = assay: Mutagenic activity in Salmonella typhimurium TA98 at 10 to 100 uM by ames test in presence of S9 mixture; type: toxicity, organism-based; conditions: salmonella enterica subsp. enterica serovar typhimurium; summary of the method: as §4
Salmonella typhimurium [12] = assay: Mutagenic activity in Salmonella typhimurium TA100 at 10 to 100 uM by ames test; type: toxicity, organism-based; conditions: salmonella enterica subsp. enterica serovar typhimurium; summary of the method: as §4
Salmonella typhimurium [13] = assay: Mutagenic activity in Salmonella typhimurium TA100 at 10 to 100 uM by ames test in presence of S9 mixture; type: toxicity, organism-based; conditions: salmonella enterica subsp. enterica serovar typhimurium; summary of the method: as §4
Salmonella typhimurium [14] = assay: Mutagenic activity in Salmonella typhimurium TA1535 at 10 to 100 uM by ames test; type: toxicity, organism-based; conditions: salmonella enterica subsp. enterica serovar typhimurium; summary of the method: as §4
Salmonella typhimurium [15] = assay: Mutagenic activity in Salmonella typhimurium TA1535 at 10 to 100 uM by ames test in presence of S9 mixture; type: toxicity, organism-based; conditions: salmonella enterica subsp. enterica serovar typhimurium; summary of the method: as §4
Salmonella typhimurium [16] = assay: Mutagenic activity in Salmonella typhimurium TA1537 at 10 to 100 uM by ames test; type: toxicity, organism-based; conditions: salmonella enterica subsp. enterica serovar typhimurium; summary of the method: as §4
Salmonella typhimurium [17] = assay: Mutagenic activity in Salmonella typhimurium TA1537 at 10 to 100 uM by ames test in presence of S9 mixture; type: toxicity, organism-based; conditions: salmonella enterica subsp. enterica serovar typhimurium; summary of the method: as §4
[18] = Drug uptake in CD1 mouse brain at 10 mg/kg, ip after 0.5 hrs; type: ADME, organism-based; design: dose 10 mg/kg, route intraperitoneal; conditions: read-out: Drug uptake
Summary of the method: (§5)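 CD1 mice received a single 10 mg/kg ip dose formulated in pure water. Brain (ng/g) and plasma (ng/mL) levels were measured at 0.5 and 2 h. Brain/plasma ratio assumed a brain tissue density of 1 g/mL.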

[19] = Drug uptake in CD1 mouse brain at 10 mg/kg, ip after 2 hrs; type: ADME, organism-based; design: dose 10 mg/kg, route intraperitoneal; conditions: read-out: Drug uptake; summary of the method: as §5
[20] = Plasma concentration in CD1 mouse at 10 mg/kg, ip after 0.5 hrs; type: ADME, organism-based; design: dose 10 mg/kg, route intraperitoneal; summary of the method: as §5
[21] = Plasma concentration in CD1 mouse at 10 mg/kg, ip after 2 hrs; type: ADME, organism-based; design: dose 10 mg/kg, route intraperitoneal; summary of the method: as §5
Nucleic Acid [22] = assay: Ratio of drug uptake from brain to plasma in CD1 mouse at 10 mg/kg, ip after 0.5 hrs; type: ADME, organism-based; design: dose 10 mg/kg, route intraperitoneal
Nucleic Acid [23] = assay: Ratio of drug uptake from brain to plasma in CD1 mouse at 10 mg/kg, ip after 2 hrs; type: ADME, organism-based; design: dose 10 mg/kg, route intraperitoneal
Mus musculus [24] = assay: Antipsychotic activity in C57BL/6J mouse assessed as reduction of amphetamine-induced locomotor activity administered ip 15 mins prior to amphetamine challenge measured for 105 mins by open field test relative to vehicle-treated control; type: functional, organism-based
[25] = Plasma protein binding in human at 10 uM; type: ADME, cell-free
Summary of the method: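 Human plasma protein binding determined at 10 µM compound, expressed as % bound.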

[26] = molecular target: T2, 5-hydroxytryptamine receptor 2C (Homo sapiens); assay: (§6) Agonist activity at 5HT2C receptor (unknown origin) relative to control
[27] = molecular target: T1, 5-hydroxytryptamine receptor 2C; assay: as §6
[28] = molecular target: T3, 5-hydroxytryptamine receptor 2B; assay: Agonist activity at 5HT2B receptor (unknown origin) relative to control; summary of the method: as §1
Homo sapiens = organism: Homo sapiens; assay: Selectivity ratio of EC50 for 5HT2B receptor (unknown origin) to EC50 for 5HT2C receptor (unknown origin)
[29] = molecular target: T4, 5-hydroxytryptamine receptor 2A; assay: Agonist activity at human 5-HT2A receptor expressed in HEK293 cells assessed as calcium flux by FLIPR assay; type: functional, cell-based
[30] = molecular target: T4, 5-hydroxytryptamine receptor 2A; assay: Agonist activity at human 5-HT2A receptor expressed in HEK293 cells assessed as calcium flux by FLIPR assay relative to 5-HT; type: functional, cell-based; summary of the method: as §1
Mus musculus [31] = assay: Antipsychotic activity in C57BL/6J mouse assessed as reduction of amphetamine-induced locomotor activity at 10 to 20 mg/kg, ip administered 15 mins prior to amphetamine challenge measured for 105 mins by open field test relative to vehicle-treated control; type: functional, organism-based

## C=C(F)COc1ccc(Cl)cc1[C@H]1C[C@@H]1CN.Cl
[1]
  EC50: 133 nM
[2]
  Emax: 81%
[3]
  EC50: 1690 nM
[4]
  Emax: 27%
[5]
  Activity: inactive
[6]
  permeability: 38.3 ×10⁻⁶ cm/s
[7]
  permeability: 10.8 ×10⁻⁶ cm/s
[8]
  Ratio: 3.5
Liver microsome
  Stability: 80%
Liver
  Stability: 62%
CYP3A
  inhibition at 10 µM: 27%
CYP2D6
  inhibition at 10 µM: 80%
CYP2C9
  inhibition at 10 µM: 51%
CYP2C19
  inhibition at 10 µM: 33%
CYP2B6
  inhibition at 10 µM: 77%
[9]
  IC50: 3980 nM
Salmonella typhimurium [10]
  Activity: Non-toxic
Salmonella typhimurium [11]
  Activity: Non-toxic
Salmonella typhimurium [12]
  Activity: Non-toxic
Salmonella typhimurium [13]
  Activity: Non-toxic
Salmonella typhimurium [14]
  Activity: Non-toxic
Salmonella typhimurium [15]
  Activity: Non-toxic
Salmonella typhimurium [16]
  Activity: Non-toxic
Salmonella typhimurium [17]
  Activity: Non-toxic
[18]
  concentration at 0.5 h: 17500 ng/g
[19]
  concentration at 2 h: 14700 ng/g
[20]
  concentration at 0.5 h: 1440 ng/mL
[21]
  concentration at 2 h: 903 ng/mL
Nucleic Acid [22]
  BPR: 12.1
Nucleic Acid [23]
  BPR: 16.2
Mus musculus [24]
  Activity: Dose-dependent effect
[25]
  PPB: 68%

## Clc1cccc(COc2cncc(N3CCNCC3)n2)c1
[26]
  Emax: 93%
[27]
  EC50: 0.11 nM
[28]
  EC50: 65.3 nM
  Emax: 57%
Homo sapiens
  Ratio EC50: 600

## Cl.NC[C@H]1C[C@@H]1c1cc(Cl)ccc1OCCF
[1]
  EC50: 32 nM
[2]
  Emax: 86%
[3]
  EC50: 632 nM
[4]
  Emax: 31%
[29]
  EC50: 1480 nM
[30]
  Emax: 35%
[6]
  permeability: 35.5 ×10⁻⁶ cm/s
[7]
  permeability: 17.5 ×10⁻⁶ cm/s
Liver microsome
  Stability: 95%
Liver
  Stability: 74%
CYP3A
  inhibition at 10 µM: 22%
CYP2D6
  inhibition at 10 µM: 79%
CYP2C9
  inhibition at 10 µM: 33%
CYP2C19
  inhibition at 10 µM: 21%
CYP2B6
  inhibition at 10 µM: 58%
Salmonella typhimurium [10]
  Activity: Non-toxic
Salmonella typhimurium [11]
  Activity: Non-toxic
Salmonella typhimurium [12]
  Activity: Non-toxic
Salmonella typhimurium [13]
  Activity: Non-toxic
Salmonella typhimurium [14]
  Activity: Non-toxic
Salmonella typhimurium [15]
  Activity: Non-toxic
Salmonella typhimurium [16]
  Activity: Non-toxic
Salmonella typhimurium [17]
  Activity: Non-toxic
[18]
  concentration at 0.5 h: 12800 ng/g
[19]
  concentration at 2 h: 13400 ng/g
[20]
  concentration at 0.5 h: 1200 ng/mL
[21]
  concentration at 2 h: 874 ng/mL
Mus musculus [31]
  Activity: Active
[25]
  PPB: 57%

Reference: ChEMBL document CHEMBL3414471 (J Med Chem, 2015)
